Measured values published in the RNAGym collection of RNA variant scans (doi:10.1126/science.aae0568).
This sample holds only a part of the variants without activity.

B1: tRNA (parent)
chain: GUUCCGUUGGCGUAAUGGUAACGCGUCUCCCUCCUAAGGAGAAGACUGCGGGUUCGAGUCCCGUACGGAACG

Variants of: B1
Test: yeast fitness relative to wild type (ratio to wild type); higher = fitter; tRNA-Arg(CCU), competitive growth, 37 C, YPD
Method in brief: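 Amplicons of the tRNA-Arg(CCU) gene were sequenced, 100-nucleotide paired-end, from the start population and from each end population of a pooled yeast competition. The competition, in six parallel replicates, lasted 24 hours in YPD at 37°C. Fitness relative to wild type was calculated from changes in genotype frequencies. Genotypes had to have ≥ 100 starting reads, and estimates < 0.5 were set to 0.5.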

| Variant | yeast fitness |
| --- | --- |
| C22A C66U | 0.982 |
| C22A U26C U47C A57G C66A | 0.565 |
| C22A A45U | 0.837 |
| C22G A37C A45U G67A | 0.581 |
| C22A U28G C49A C61A | ≤ 0.5 |
| C22G A36C A37C | ≤ 0.5 |
| A21U U53A A65C G67A | 0.682 |
| C22A C33G A43C C55A C62U | ≤ 0.5 |
| A21U C66G | 0.513 |
| C22G C27A C49A G56C A65G | 0.746 |
| A21U G44A G56A | ≤ 0.5 |
| C22G A57U A65C C66G | ≤ 0.5 |
| C22A G67A | 0.888 |
| C22A G67C | 0.701 |
| C22A U28A U53G | ≤ 0.5 |
| C22A A42G C49U | ≤ 0.5 |
| C22G A42C A65U G67A | ≤ 0.5 |
| C22A C29U G56A C60G | ≤ 0.5 |
| C22G A70U | 1.01 |
| C22G A70C | 0.963 |
| A21U U54A A69U | ≤ 0.5 |
| A21U G48A A57U | 0.714 |
| C22A G52C | 0.665 |
| C22A G52A | 0.637 |

| Variant | yeast fitness |
| --- | --- |
| A21U G63C | 0.633 |
| C22G C24U C29U C30G G63C | ≤ 0.5 |
| C22A U26A C29G G50C | ≤ 0.5 |
| C22G A36C U47A A69C | ≤ 0.5 |
| A21U U28C C31U | 0.637 |
| A21U G25C A43G A65G | 0.609 |
| C22G A42U C62A | ≤ 0.5 |
| C22A C33A A36U | ≤ 0.5 |
| C22A A42G | 0.923 |
| C22A A42U | 0.677 |
| C22A A42C | 0.635 |
| C22A A37G C60G U64G | ≤ 0.5 |
| A21U U64G | 0.709 |
| A21U U28G A69C | 0.529 |
| A21U U35A G44A | ≤ 0.5 |
| C22A G48A C49U G50A G51C A70C | ≤ 0.5 |
| C22G A45C C49U A57U C62A | 0.619 |
| C22A C24A U26C | 0.559 |
| C22G C24U C29U C30G | 0.579 |
| C22G A40G A70U | 0.609 |
| C22G A42C C62U | 0.52 |
| C22A A37C A65G C66U | ≤ 0.5 |
| C22G A42C C60G | ≤ 0.5 |
| C22G C27A A65G | ≤ 0.5 |

| Variant | yeast fitness |
| --- | --- |
| C22A G23C G67U | ≤ 0.5 |
| C22G A43G A70U | 0.683 |
| C22A G23C U32G C66G | ≤ 0.5 |
| C22A A40G | 0.671 |
| A21U G56A G67U A69C | ≤ 0.5 |
| C22A G25A C27U A43C G44A | ≤ 0.5 |
| C22A G23A C33U C34G G67C A69C | ≤ 0.5 |
| C22G A42U G50U | 0.523 |
| C22G A43C A70U | 0.593 |
| C22A C34U | 0.761 |
| C22A C34G | 0.686 |
| C22G C24G C27G G58C | ≤ 0.5 |
| C22G A43U U54C C62U | ≤ 0.5 |
| A21U U59A A70U | 0.532 |
| C22A U28A G39C | ≤ 0.5 |
| C22A C34G A37C | ≤ 0.5 |
| C22A A43C G63C G67A | ≤ 0.5 |
| C22A U32G A37U | ≤ 0.5 |
| C22G C24U A37C G51C C55U A69C A70U | 0.554 |
| A21U U32G U59C | 0.732 |
| A21U U32G G51C A70G | ≤ 0.5 |
| C22A A36C C55G C61A | 0.611 |
| A21U U35A | 0.584 |
| C22A U28G C31G A42U | ≤ 0.5 |

| Variant | yeast fitness |
| --- | --- |
| C22A C61U | 0.864 |
| C22A C30U C34G A70U | ≤ 0.5 |
| A21U U54C C55G C60A C61G C66G | ≤ 0.5 |
| C22G C24U G44A U53G | 0.521 |
| A21U G25A C60U | ≤ 0.5 |
| C22A U28C | 0.852 |
| C22A U28G | 0.625 |
| A21U U59G | 0.583 |
| A21U U59C | 0.672 |
| C22A G41C U53C | 0.656 |
| C22A C27A | 0.718 |
| A21U U26A U54A A70U | ≤ 0.5 |
| C22G A36G | 0.966 |
| C22G A36U | 0.66 |
| C22A C29G | 0.55 |
| C22G C27G C29G C34A A43U A65U | ≤ 0.5 |
| C22A C24G C60G C66G | 0.542 |
| C22A C29A C61U | ≤ 0.5 |
| C22A U35A A37G G58A | ≤ 0.5 |
| A21U G52C C61U | ≤ 0.5 |
| A21U G25A C33U A57U U59C | 0.562 |
| A21U G39C C55A A57C | ≤ 0.5 |
| C22A C31A | 0.789 |
| A21U U28G | 0.659 |

| Variant | yeast fitness |
| --- | --- |
| C22A C62U A65C | 0.663 |
| C22A U47A G56A C60U | ≤ 0.5 |
| C22A A37U C66U | ≤ 0.5 |
| C22G A37C | 0.721 |
| C22A C31G C46A C49U | ≤ 0.5 |
| A21U C60U | 0.584 |
| A21U G23C C24U | 0.658 |
| C22A C24U U28A A37G | ≤ 0.5 |
| C22A C30A C33U C61G C62U | ≤ 0.5 |
| A21U G41A U54C | 0.723 |
| C22A C24A U26C U35C | ≤ 0.5 |
| C22A C29G C34G A42C C62G | ≤ 0.5 |
| C22G A69C A70G | 0.632 |
| C22A C29G G38C A65U | ≤ 0.5 |
| C22A C30G | 0.636 |
| C22A C30U | 0.647 |
| C22G A69U | 0.903 |
| C22G A69C | 0.82 |
| C22A A43G G63U U64A | ≤ 0.5 |
| C22A G25A A69U | 0.793 |
| C22A C31U G68C | 0.561 |
| A21U G50A | 0.629 |
| A21U U54A | 0.533 |
| C22A G25C A40C | 0.59 |

| Variant | yeast fitness |
| --- | --- |
| C22A C33A C60A | 0.642 |
| C22A U47C C61G | ≤ 0.5 |
| C22A C24G A43G | ≤ 0.5 |
| A21U G23A U64C G67A | 0.568 |
| C22G A40C A43U | ≤ 0.5 |
| A21U U64G A69G | ≤ 0.5 |
| C22A G25C | 1.05 |
| C22G A57U G63C | ≤ 0.5 |
| C22G A37C U54C | ≤ 0.5 |
| C22A A42U G50C A57G | ≤ 0.5 |
| C22A U35A A70U | ≤ 0.5 |
| A21U G23C G58U A65G G67A | ≤ 0.5 |
| C22G A45U U47A | ≤ 0.5 |
| A21U G51A C66A | ≤ 0.5 |
| C22A C29G C62A A69U | ≤ 0.5 |
| A21U U32G | 0.808 |
| A21U U32A | 0.643 |
| C22A C29A C66A | 0.513 |
| C22A U28G U35A | 0.571 |
| C22G C24A C55A | ≤ 0.5 |
| C22A C55U A65U | ≤ 0.5 |
| C22A C46A | 0.83 |
| C22A C34A G56C G58A C61A | 0.597 |
| C22A C46G A70C | 0.57 |

| Variant | yeast fitness |
| --- | --- |
| A21U C62A G67A A69G | ≤ 0.5 |
| C22A U28A A40U C61A | ≤ 0.5 |
| C22A U35G C66G A69U | ≤ 0.5 |
| C22G A36C C61U | ≤ 0.5 |
| C22A C24G U53C | ≤ 0.5 |
| C22A G25C G63A | 0.622 |
| C22A C29U C33G C46U C62U | ≤ 0.5 |
| C22G A42G U59A G68C | ≤ 0.5 |
| C22G C27G C29G C34A A43U U54C A65U | ≤ 0.5 |
| C22G A57U C61U | ≤ 0.5 |
| C22A C33G A37G | ≤ 0.5 |
| C22A G23C C30U C66G | ≤ 0.5 |
| C22G C27G C29G C34A A43U A69C | ≤ 0.5 |
| A21U G41A A42C U59C A69U | ≤ 0.5 |
| C22G C27G A45U A57G A70G | 0.595 |
| C22A U26A C29G C34G A65G A69C | ≤ 0.5 |
| C22G C27G A45U C49U A57G A70G | ≤ 0.5 |
| C22A C24A U26C C49U U64A | ≤ 0.5 |
| A21U G25A C29A A36G C46A C55A | ≤ 0.5 |
| C22A G58A C60U | ≤ 0.5 |
| C22G C27A | 0.604 |
| A21U G51A | 0.751 |
| A21U G51C | ≤ 0.5 |
